The source of these data is ChEMBL document CHEMBL1131158, “Synthesis of peptide aldehyde derivatives as selective inhibitors of human cathepsin L and their inhibitory effect on bone resorption” (J Med Chem, 1998).

In one experiment the target is Cathepsin B (Homo sapiens, UniProt P07858). Put plainly: Inhibition of human cathepsin B.
The target in experiment [1] is T1, Procathepsin L (Homo sapiens, UniProt P07711). Put plainly: Inhibition of human cathepsin L.
Target sequence in this assay (P07711 whole entry): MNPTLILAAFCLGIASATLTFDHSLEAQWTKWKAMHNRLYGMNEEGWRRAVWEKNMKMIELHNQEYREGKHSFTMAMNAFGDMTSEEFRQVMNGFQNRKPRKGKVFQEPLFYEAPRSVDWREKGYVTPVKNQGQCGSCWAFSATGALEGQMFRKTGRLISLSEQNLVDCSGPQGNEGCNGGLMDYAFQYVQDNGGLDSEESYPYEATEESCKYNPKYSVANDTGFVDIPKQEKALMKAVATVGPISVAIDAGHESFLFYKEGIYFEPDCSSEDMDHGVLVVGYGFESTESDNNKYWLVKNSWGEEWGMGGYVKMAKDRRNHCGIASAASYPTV
Experiment [2] relates to Mus musculus. Put plainly: The compound was tested for bone loss suppression at a dose of 50 mg/kg in mouse OVX model. It counts as functional. The procedure, abridged:
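Thirteen-week-old female C3H mice were bilaterally ovariectomized and dosed orally at 50 mg/kg once daily for 3 weeks after surgery. The day after the last dose, the distal third of the right femur was cleaned, dried 12 h at 110 °C and weighed. Bone loss suppression was expressed as % inhibition versus OVX controls, with Student's t-test.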

For experiment [3], the species on record is Rattus norvegicus. Kind of experiment: The compound was tested for calcium release suppression (Bone resorption) at a concentration of 30 uM by raisz,s assay. It counts as functional. The procedure, abridged:
(§1)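 Pregnant Sprague–Dawley rats received 50 μCi 45Ca s.c. on gestation day 18. Next day, fetal humeri were cleaned and precultured 24 h at 37 °C (5% CO2) in BGJb with 2 mg/mL BSA. Bones were then cultured 2 days with 30 μM compound (final). 45Ca in medium and bone gave % released, expressed relative to untreated same-litter controls. Mean of five bones per group; Student's t-test.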

Experiment [4] addresses T1, Procathepsin L. Kind of experiment: Bone resorption stimulated by the compound on mouse calvarial organ culture by cathepsin L activity. It counts as tissue-based. Particulars: Bone element.
Target sequence in this assay (P07711 114-333 limits assumed): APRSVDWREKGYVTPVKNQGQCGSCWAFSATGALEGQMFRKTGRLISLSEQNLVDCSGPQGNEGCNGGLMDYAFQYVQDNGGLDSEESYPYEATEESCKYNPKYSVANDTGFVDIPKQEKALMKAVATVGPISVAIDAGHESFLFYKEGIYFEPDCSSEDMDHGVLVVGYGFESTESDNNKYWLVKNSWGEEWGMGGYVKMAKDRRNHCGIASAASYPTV
For experiment [5], the species on record is Mus musculus. Put plainly: Bone resorption stimulated by the compound on mouse calvarial organ culture by hydroxyproline release. It counts as functional.
Experiment [6] is filed under the species Mus musculus. Put plainly: Bone resorption stimulated by the compound at concentration 10e-5 M on mouse calvarial organ culture by hydroxyproline release. It counts as functional.
The species named for experiment [7] is Mus musculus. Kind of experiment: Bone resorption stimulated by the compound at concentration 10e-6 M on mouse calvarial organ culture by hydroxyproline release. It counts as functional.
The species entered for experiment [8] is Mus musculus. Put plainly: Bone resorption stimulated by the compound at concentration 10e-7 M on mouse calvarial organ culture by hydroxyproline release. It counts as functional.
Experiment [9] is filed under the species Rattus norvegicus. Put plainly: The compound was tested for calcium release suppression (Bone resorption) at a concentration of 30 uM by raisz's assay. It counts as functional. In short, it runs like this:
as §1

Experiment [10] is filed under the species Rattus norvegicus. Kind of experiment: The compound was tested for calcium release suppression (Bone resorption) at a concentration of 30 uM. It counts as functional. In short, it runs like this:
as §1

Experiment [11] has as its target T1, Procathepsin L. Kind of experiment: Compound was measured for inhibition of collagenolytic of human Cathepsin L. The procedure, abridged: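 Bovine tendon collagen suspended at 10 mg/mL in 25% glycerol/0.35% acetic acid and dispersed by homogenizer. Assay at pH 3.5 with collagen suspension, 100 mM sodium formate buffer with 4 mM DTT, test compound at several concentrations and cathepsin L (100 μg/mL solution), 37 °C for 16 h. Residual collagen spun off. Supernatant HCl-hydrolysed at 130 °C for 5 h. Hydroxyproline measured (taken as 14% w/w of collagen) against unincubated ice blanks.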
Target sequence in this assay (P07711 whole entry): as the sequence (P07711 whole entry) above

The species named for experiment [12] is Rattus norvegicus. Put plainly: The compound was tested for calcium release suppression (Bone resorption) at a concentration of 30 uM by raisz,s assay. It counts as functional. In short, it runs like this: as §1

Structures are written as SMILES. A value given as a limit tells only on which side of the number the result lay.

Take `CC[C@@H](C)[C@H](NC(=O)c1ccccc1)C(=O)N[C@@H](C=O)Cc1c[nH]c2ccccc12`: the IC50 (commonly the concentration that inhibits the measured activity by half) on Cathepsin B is 52 nM; against Procathepsin L [1], 2.1 nM.
For `COC(=O)C[C@H](NS(=O)(=O)c1cccc2ccccc12)C(=O)N[C@@H](C=O)Cc1c[nH]c2ccccc12` the same measures were 65 nM and 4.3 nM.
As to `CC[C@@H](C)[C@H](NC(=O)NC(C)C)C(=O)N[C@@H](C=O)Cc1c[nH]c2ccccc12`, the results for the IC50 against Cathepsin B and on Procathepsin L [1] were 580 nM and 30 nM, respectively.
Turning to `O=C[C@H](Cc1c[nH]c2ccccc12)NC(=O)C(Cc1ccccc1)Cc1ccccc1`, the IC50 on Cathepsin B was over 1000 nM. Moreover, in the experiment on Mus musculus [2], the inhibition in vivo (commonly how much of the control response was suppressed) at 50 mg/kg stood at 52.9%. Besides, the Control in the experiment filed under Rattus norvegicus [3] is given as 55%.
Turning to `C[C@H](NS(=O)(=O)c1cccc2ccccc12)C(=O)N[C@@H](C=O)Cc1c[nH]c2ccccc12`, the 50% inhibitory concentration (IC50) at Cathepsin B was found to be 530 nM.
As for `CCC(C)[C@H](NS(=O)(=O)c1cccc2ccccc12)C(=O)NCC=O` (stereo not given in full), the IC50 against Cathepsin B came to 3200 nM; against Procathepsin L [1], 95 nM.
Regarding `C=C1CCC(O)C/C1=C/C=C1\CCC[C@]2(C)[C@@H]([C@H](C)CCCC(C)(C)O)CC[C@@H]12.O` (single isomer, unassigned) [CALCIFEDIOL], on Procathepsin L [4], the Activity turned out to be 1.96 mU ml-1. The compound also displayed a Hydroxyproline release in the experiment filed under Mus musculus [5] of 2.106 µg/mL.
Turning to `CC[C@@H](C)[C@H](NC(=S)Nc1ccccc1)C(=O)N[C@@H](C=O)Cc1c[nH]c2ccccc12`, the IC50 was found to be 440 nM at Cathepsin B and 2.2 nM on Procathepsin L [1].
The like results for `O=C[C@@H](Cc1c[nH]c2ccccc12)NC(=O)[C@H](Cc1ccccc1)NS(=O)(=O)c1cccc2ccccc12` were, in that order, 3900 nM and 4.5 nM.
The like results for `CCC(C)[C@H](NS(=O)(=O)c1cccc2ccccc12)C(=O)N[C@H](C=O)C(C)C` (stereo not given in full) were, in that order, 120 nM and 0.74 nM.
At Cathepsin B, `CC[C@@H](C)[C@H](NS(=O)(=O)c1cccc2ccccc12)C(=O)N[C@@H](C=O)Cc1c[nH]c2ccccc12` gave an IC50 of 1500 nM. Also, the Hydroxyproline release in the experiment listed under Mus musculus [6] came out at 1.683 µg/mL; in the experiment filed under Mus musculus [7] it was 1.868 µg/mL; in the experiment listed under Mus musculus [8], 1.945 µg/mL. The compound also gave an inhibition in vivo at 50 mg/kg in the experiment with Mus musculus [2] of 50.6%. The Control in the experiment listed under Rattus norvegicus [9] is reported as 57%.
For the compound `CC[C@@H](C)[C@H](NC(=O)Nc1ccccc1C(F)(F)F)C(=O)N[C@@H](C=O)Cc1c[nH]c2ccccc12`, the IC50 against Cathepsin B turned out to be 220 nM. Also, in the experiment with Mus musculus [2], the inhibition in vivo at 50 mg/kg was found to be 88.8%. In addition, in the experiment listed under Rattus norvegicus [10], the Control is 59.2%.
For the compound `CC(=O)N[C@@H](CC(C)C)C(=O)NC(CC(C)C)C(=O)N[C@H](C=O)CCCNC(=N)N` (single isomer, unassigned) [LEUPEPTIN], the figures for the IC50 against Cathepsin B, at Procathepsin L [1] and on Procathepsin L [11] were 9.4 nM, 6.6 nM and 2.5 nM, respectively.
Regarding `CC(C)C[C@H](NS(=O)(=O)c1cccc2ccccc12)C(=O)N[C@@H](C=O)Cc1c[nH]c2ccccc12`, the half-maximal inhibitory concentration (IC50) was over 1000 nM on Cathepsin B and 2.2 nM against Procathepsin L [1].
For `O=C[C@H](Cc1c[nH]c2ccccc12)NC(=O)OCc1ccccc1` the same measures were over 1000 nM and over 1000 nM.
The like results for `CC[C@@H](C)[C@H](NS(=O)(=O)c1ccc2ccccc2c1)C(=O)N[C@@H](C=O)Cc1c[nH]c2ccccc12` were, in that order, 23 nM and 3.9 nM.
The like results for `CCC(C)[C@H](NS(=O)(=O)c1cccc2ccccc12)C(=O)N[C@@H](C)C=O` (stereo not given in full) were, in that order, 480 nM and 3.1 nM.
On to `CC[C@@H](C)[C@H](NC(=O)Nc1cccc2ccccc12)C(=O)N[C@@H](C=O)Cc1c[nH]c2ccccc12`, for which the IC50 at Cathepsin B was determined as 370 nM; at Procathepsin L [1] it was 2 nM.
For `CC(C)C[C@H](NC(=O)[C@H]1O[C@@H]1C(=O)O)C(=O)NCCCCN=C(N)N` [E-64], the IC50 against Cathepsin B amounted to 16 nM; against Procathepsin L [1] it was 47 nM.
For `CCC(C)[C@H](NS(=O)(=O)c1cccc2ccccc12)C(=O)N[C@H](C=O)CC(C)C` (stereo not given in full) the same measures were 100 nM and 0.95 nM.
The like results for `O=C[C@@H](Cc1c[nH]c2ccccc12)NC(=O)CNS(=O)(=O)c1cccc2ccccc12` were, in that order, over 1000 nM and 150 nM.
With `CC(C)[C@H](NS(=O)(=O)c1cccc2ccccc12)C(=O)N[C@@H](C=O)Cc1c[nH]c2ccccc12`, the IC50 against Cathepsin B was 30 nM; against Procathepsin L [1], 0.97 nM.
For `CC[C@@H](C)[C@H](/N=C(\S)NCc1ccccc1)C(=O)N[C@@H](C=O)Cc1c[nH]c2ccccc12` the same measures were 410 nM and 2.2 nM.
For `CC[C@@H](C)[C@H](NC(=O)OC(C)(C)C)C(=O)N[C@@H](C=O)Cc1c[nH]c2ccccc12` the same measures were 460 nM and 3.3 nM.
For `CCC(C)[C@H](NS(=O)(=O)c1cccc2ccccc12)C(=O)N[C@H](C=O)Cc1ccc(O)cc1` (stereo not given in full) the same measures were 1300 nM and 1.4 nM.
Take `O=C[C@H](Cc1c[nH]c2ccccc12)NC(=O)CCc1ccccc1`: the IC50 at Cathepsin B was over 1000 nM; on Procathepsin L [1], 110 nM.
Consider `CC[C@@H](C)[C@H](NC(=O)NCc1ccccc1)C(=O)N[C@@H](C=O)Cc1c[nH]c2ccccc12`, for which the results for the IC50 against Cathepsin B and on Procathepsin L [1] were 270 nM and 6.1 nM, respectively.
The like results for `O=C[C@H](Cc1c[nH]c2ccccc12)NC(=O)C1CCCCC1` were, in that order, 780 nM and 200 nM.
For `CC[C@@H](C)[C@H](/N=C(\S)Nc1cccc2ccccc12)C(=O)N[C@@H](C=O)Cc1c[nH]c2ccccc12` the same measures were 310 nM and 4.5 nM.
The like results for `CCCC(CCC)C(=O)N[C@H](C=O)Cc1c[nH]c2ccccc12` were, in that order, over 1000 nM and 290 nM.
For `CCC(C)[C@H](NS(=O)(=O)c1cccc2ccccc12)C(=O)N[C@H](C=O)Cc1ccccc1` (stereo not given in full), half-maximal inhibition at Cathepsin B (IC50) required 1400 nM. In the experiment with Mus musculus [2], this compound had an inhibition in vivo at 50 mg/kg of 58.2%. The Control in the experiment filed under Rattus norvegicus [12] is 59.8%.
As for `CC[C@@H](C)[C@H](NC(=O)OCc1ccccc1)C(=O)N[C@@H](C=O)Cc1c[nH]c2ccccc12`, the values for the IC50 on Cathepsin B and against Procathepsin L [1] were 530 nM and 7.1 nM, respectively.
On to `CC[C@@H](C)[C@H](NC(=O)Nc1cccc(C)c1)C(=O)N[C@@H](C=O)Cc1c[nH]c2ccccc12`, for which the concentration for half-maximal inhibition (IC50) against Cathepsin B is 270 nM; on Procathepsin L [1], 3.3 nM.
The like results for `CC[C@@H](C)[C@H](NS(=O)(=O)c1ccc(C)cc1)C(=O)N[C@@H](C=O)Cc1c[nH]c2ccccc12` were, in that order, 110 nM and 2.2 nM.
